Test results: ChEMBL document CHEMBL1134066, “A new structural class of selective and non-covalent inhibitors of the chymotrypsin-like activity of the 20S proteasome” (Bioorg Med Chem Lett, 2001)

Organism: Homo sapiens
Experiment: In vitro inhibitory concentration against Chymotrypsin-like activity of the purified human placenta 20S Proteasome
Assay type: functional
Summary of the method: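 Purified human placenta 20S proteasome; chymotrypsin-like activity measured by cleavage of the fluorogenic substrate Suc-Leu-Val-Tyr-AMC (AMC release). Trypsin-like (Boc-Leu-Arg-Arg-AMC) and post-glutamyl-peptide hydrolytic-like (Z-Leu-Leu-Glu-AMC) substrates were used for the parallel selectivity assays.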

| SMILES | IC50 [nM] |
| --- | --- |
| COc1ccc(CN[C@@H](C(=O)N[C@H](C(=O)NCc2ccc(OC)cc2O)C(C)C)[C@H](O)[C@H](Cc2ccccc2)NC(=O)[C@@H](NC(=O)CCc2cccc(N)c2)C(C)(C)C)cc1 | 600 |
| COc1ccc(CN[C@@H](C(=O)N[C@H](C(=O)NCc2ccc(OC)cc2O)C(C)C)[C@H](O)[C@H](Cc2ccccc2)NC(=O)[C@@H](NC(=O)OCc2cc(C)cc(C)c2)C(C)(C)C)cc1 | 1100 |
| COc1ccc(CN[C@@H](C(=O)N[C@H](C(=O)NCc2ccc(OC)cc2O)C(C)C)[C@H](O)[C@H](Cc2ccccc2)NC(=O)[C@@H](NC(=O)OCc2cccc(N)c2)C(C)(C)C)cc1 | 600 |
| COc1ccc(CN[C@@H](C(=O)N[C@H](C(=O)NCc2ccc(OC)cc2O)C(C)C)[C@H](O)[C@H](Cc2ccccc2)NC(=O)[C@@H](NC(=O)OCc2cccc3ccccc23)C(C)(C)C)cc1 | 2000 |
| COc1ccc(CN[C@@H](C(=O)N[C@H](C(=O)NCc2ccc(OC)cc2OC)C(C)C)[C@H](O)[C@H](Cc2ccccc2)NC(=O)[C@@H](NC(=O)OCc2ccccc2)C(C)C)cc1 | > 20000 |
| COc1ccc(CN[C@@H](C(=O)N[C@H](C(=O)NCc2ccc(OC)cc2O)C(C)C)[C@H](O)[C@H](Cc2ccccc2)NC(=O)[C@@H](NC(=O)OC(C)(C)C)C(C)(C)C)cc1 | 27000 |
| COc1ccc(CN[C@@H](C(=O)N[C@H](C(=O)NCc2ccc(OC)cc2O)C(C)C)[C@H](O)[C@H](Cc2ccccc2)NC(=O)[C@@H](NC(=O)OCc2ccccc2)C(C)(C)C)cc1 | 900 |
| COc1ccc(CN[C@@H](C(=O)N[C@H](C(=O)NCc2ccc(OC)cc2O)C(C)C)[C@H](O)[C@H](Cc2ccccc2)NC(=O)[C@@H](NC(=O)OCc2ccccc2)C(C)C)cc1 | 3300 |
| COc1ccc(CN[C@@H](C(=O)N[C@H](C(=O)NCc2ccc(OC)cc2O)C(C)C)[C@H](O)[C@H](Cc2ccccc2)NC(=O)[C@@H](N)C(C)(C)C)cc1 | 70000 |
| COc1ccc(CN[C@@H](C(=O)N[C@H](C(=O)NCc2ccc(OC)cc2O)C(C)C)[C@H](O)[C@H](Cc2ccccc2)NC(=O)[C@@H](NC(=O)Cc2cccc3ccccc23)C(C)(C)C)cc1 | 100 |
| COc1ccc(CN[C@@H](C(=O)N[C@H](C(=O)NCc2ccc(OC)cc2O)C(C)C)[C@H](O)[C@H](Cc2ccccc2)NC(=O)[C@@H](NC(=O)OCc2cccc(C)c2)C(C)(C)C)cc1 | 500 |
| COc1ccc(CN[C@@H](C(=O)N[C@H](C(=O)NCc2ccccc2O)C(C)C)[C@H](O)[C@H](Cc2ccccc2)NC(=O)[C@@H](NC(=O)OCc2ccccc2)C(C)(C)C)cc1 | 72000 |
